Laboratory results published in ChEMBL document CHEMBL4706527, “Identification of novel quinoline analogues bearing thiazolidinones as potent kinase inhibitors for the treatment of colorectal cancer” (Eur J Med Chem, 2020).
Active and inactive are the calls of the source. No cut-off for these calls is given here.

Legend:
HT-29 [1] = experiment: cells; conditions: Homo sapiens
FHC [2] = experiment: Cytotoxicity aganist human FHC at 10 ug/ml measured after 72 hrs by IncuCyte live-cell imaging assay
HT-29 [3] = experiment: Antiproliferative activity against human HT-29 cells assessed as dead cells by measuring green fluorescent cells at 5 ug/mL for 72 hrs by IncuCyte live-cell imaging assay; assay type: functional, cell-based; conditions: dose 5.0 µg/ml
Summary of the method: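 HT-29 cells (5×10^3 per well) in DMEM with 10% FBS at 37 °C, 5% CO2; compound added after 24 h culture. YOYO-1 iodide added, green-fluorescent cells counted as dead; live-cell imaging every 2 h for 72 h; three replicates; mean ± SD of three independent experiments.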

HT-29 [4] = experiment: Cell cycle arrest in human HT-29 cells assessed as accumulation in S phase at 3 ug/ml incubated for 48 hrs by propidium iodide base flow cytometry analysis (reference value: 22.4%); assay type: functional; conditions: dose 3 µg/ml
FHC [5] = experiment: Antiproliferative activity aganist human FHC at 10 ug/ml measured after 72 hrs by MTT assay; assay type: cell-based; conditions: at 10 µg/mL
HT-29 [6] = experiment: Antiproliferative activity against human HT-29 cells assessed as dead cells by measuring green fluorescent cells at 1 to 3 ug/mL by IncuCyte live-cell imaging assay; assay type: functional, cell-based
Summary of the method: (§1)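 HT-29 cells (5×10^3/well) in DMEM with 10% FBS, cultured 24 h at 37 °C, 5% CO2, then treated with graded concentrations of compound; 0.1% DMSO vehicle control. YOYO-1 iodide DNA dye added; green-fluorescent cells counted as dead, imaged every 2 h for 72 h in an IncuCyte system. Three replicates; mean ± SD of three independent experiments.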

HT-29 [7] = experiment: Antiproliferative activity against human HT-29 cells assessed as dead cells by measuring green fluorescent cells for 48 to 72 hrs by IncuCyte live-cell imaging assay; assay type: functional, cell-based
Summary of the method: as §1

HT-29 [8] = experiment: Cell cycle arrest in human HT-29 cells assessed as accumulation in G2/M phase at 3 ug/ml incubated for 48 hrs by propidium iodide base flow cytometry analysis (reference value: 2.4%); assay type: functional; conditions: dose 3 µg/ml
HT-29 [9] = experiment: Cytotoxicity against human HT-29 cells assessed as reduction in cell viability measured after 36 hrs by MTT assay; assay type: functional, cell-based; conditions: dose 0.56-1.67 µg/ml
FHC [10] = experiment: Cytotoxicity aganist human FHC at 0.19 ug/ml measured after 72 hrs by IncuCyte live-cell imaging assay
HT-29 [11] = experiment: Cytotoxicity against human HT-29 cells assessed as reduction in cell viability at 5 ug/mL by MTT assay; assay type: functional, cell-based; conditions: dose 5.0 µg/ml
HT-29 [12] = experiment: Cell cycle arrest in human HT-29 cells assessed as accumulation in G0/G1 phase at 3 ug/ml incubated for 48 hrs by propidium iodide base flow cytometry analysis (reference value: 71.6%); assay type: functional; conditions: dose 3 µg/ml
[13] = molecular target: Proto-oncogene tyrosine-protein kinase Src (Homo sapiens, UniProt P12931); experiment: Inhibition of c-Src (unknown origin) using FAM-labelled peptide and ATP incubated for 10 mins by mobility shift assay
HT-29 [14] = experiment: Cytotoxicity against human HT-29 cells assessed as reduction in cell viability measured at 0.56 to 1.67 microg/ml by IncuCyte live-cell imaging assay; conditions: dose 0.56-1.67 µg/ml, TDE = time-dependent effect
HT-29 [15] = experiment: Cell cycle arrest in human HT-29 cells assessed as accumulation in G2/M phase at 0.3 ug/ml incubated for 48 hrs by propidium iodide base flow cytometry analysis (reference value: 2.4%); assay type: functional; conditions: dose 0.3 µg/ml
[16] = molecular target: T1, Tyrosine-protein kinase receptor UFO (Homo sapiens, UniProt P30530); experiment: Inhibition of AXL (unknown origin) using FAM-labelled peptide and ATP incubated for 10 mins by mobility shift assay
T1 sequence (P30530 whole entry): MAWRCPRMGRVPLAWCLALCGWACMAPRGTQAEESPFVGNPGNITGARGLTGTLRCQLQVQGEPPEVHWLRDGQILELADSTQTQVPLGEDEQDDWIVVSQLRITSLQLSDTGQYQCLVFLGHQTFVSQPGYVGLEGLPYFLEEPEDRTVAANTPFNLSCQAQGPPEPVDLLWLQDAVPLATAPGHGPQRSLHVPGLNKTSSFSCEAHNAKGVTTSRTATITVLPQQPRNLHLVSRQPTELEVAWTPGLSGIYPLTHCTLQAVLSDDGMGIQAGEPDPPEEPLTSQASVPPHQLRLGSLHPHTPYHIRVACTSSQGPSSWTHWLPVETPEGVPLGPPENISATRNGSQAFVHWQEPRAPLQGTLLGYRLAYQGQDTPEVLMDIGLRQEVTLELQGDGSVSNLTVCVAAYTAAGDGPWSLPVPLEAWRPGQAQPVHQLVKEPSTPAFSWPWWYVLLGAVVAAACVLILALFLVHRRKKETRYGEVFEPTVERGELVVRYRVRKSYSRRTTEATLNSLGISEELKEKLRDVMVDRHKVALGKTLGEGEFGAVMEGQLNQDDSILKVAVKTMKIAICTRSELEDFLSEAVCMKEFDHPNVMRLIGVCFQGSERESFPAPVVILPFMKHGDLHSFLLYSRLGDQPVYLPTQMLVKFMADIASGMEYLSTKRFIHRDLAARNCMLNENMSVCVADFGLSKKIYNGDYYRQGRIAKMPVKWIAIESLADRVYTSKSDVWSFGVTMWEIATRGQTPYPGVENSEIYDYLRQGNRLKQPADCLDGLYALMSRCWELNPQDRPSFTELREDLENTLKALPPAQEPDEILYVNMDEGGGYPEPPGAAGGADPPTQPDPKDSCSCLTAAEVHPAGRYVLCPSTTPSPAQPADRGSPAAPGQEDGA

HT-29 [17] = experiment: Cell cycle arrest in human HT-29 cells assessed as accumulation in G2/M phase at 1 ug/ml incubated for 48 hrs by propidium iodide base flow cytometry analysis (reference value: 2.4%); assay type: functional; conditions: dose 1 µg/ml
HT-29 [18] = experiment: Cell cycle arrest in human HT-29 cells assessed as accumulation in S phase at 0.3 ug/ml incubated for 48 hrs by propidium iodide base flow cytometry analysis (reference value: 22.4%); assay type: functional; conditions: dose 0.3 µg/ml
[19] = molecular target: T2, Hepatocyte growth factor receptor (Homo sapiens, UniProt P08581); experiment: Inhibition of c-Met (unknown origin) using FAM-labelled peptide and ATP incubated for 10 mins by mobility shift assay relative to control
[20] = molecular target: Mast/stem cell growth factor receptor Kit (Homo sapiens, UniProt P10721); experiment: Inhibition of c-Kit (unknown origin) using FAM-labelled peptide and ATP incubated for 10 mins by mobility shift assay
[21] = molecular target: Serine/threonine-protein kinase B-raf (Homo sapiens, UniProt P15056); experiment: Inhibition of B-Raf (unknown origin) by mobility shift assay
[22] = molecular target: T2, Hepatocyte growth factor receptor; experiment: Inhibition of c-Met (unknown origin) using FAM-labelled peptide and ATP incubated for 10 mins by mobility shift assay
HT-29 [23] = experiment: Cell cycle arrest in human HT-29 cells assessed as accumulation in G0/G1 phase at 0.3 ug/ml incubated for 48 hrs by propidium iodide base flow cytometry analysis (reference value: 71.6%); assay type: functional; conditions: dose 0.3 µg/ml
[24] = molecular target: Platelet-derived growth factor receptor alpha (Homo sapiens, UniProt P16234); experiment: Inhibition of PDGFR alpha (unknown origin) by mobility shift assay
HT-29 [25] = experiment: Cell cycle arrest in human HT-29 cells assessed as accumulation in G0/G1 phase at 1 ug/ml incubated for 48 hrs by propidium iodide base flow cytometry analysis (reference value: 71.6%); assay type: functional; conditions: dose 1 µg/ml
[26] = molecular target: Macrophage-stimulating protein receptor (Homo sapiens, UniProt Q04912); experiment: Inhibition of Ron (unknown origin) using FAM-labelled peptide and ATP incubated for 10 mins by mobility shift assay
HT-29 [27] = experiment: Cell cycle arrest in human HT-29 cells assessed as accumulation in S phase at 1 ug/ml incubated for 48 hrs by propidium iodide base flow cytometry analysis (reference value: 22.4%); assay type: functional; conditions: dose 1 µg/ml
[28] = molecular target: Insulin-like growth factor 1 receptor (Homo sapiens, UniProt P08069); experiment: Inhibition of IGF1R (unknown origin) by mobility shift assay

T2 sequence (P08581 whole entry): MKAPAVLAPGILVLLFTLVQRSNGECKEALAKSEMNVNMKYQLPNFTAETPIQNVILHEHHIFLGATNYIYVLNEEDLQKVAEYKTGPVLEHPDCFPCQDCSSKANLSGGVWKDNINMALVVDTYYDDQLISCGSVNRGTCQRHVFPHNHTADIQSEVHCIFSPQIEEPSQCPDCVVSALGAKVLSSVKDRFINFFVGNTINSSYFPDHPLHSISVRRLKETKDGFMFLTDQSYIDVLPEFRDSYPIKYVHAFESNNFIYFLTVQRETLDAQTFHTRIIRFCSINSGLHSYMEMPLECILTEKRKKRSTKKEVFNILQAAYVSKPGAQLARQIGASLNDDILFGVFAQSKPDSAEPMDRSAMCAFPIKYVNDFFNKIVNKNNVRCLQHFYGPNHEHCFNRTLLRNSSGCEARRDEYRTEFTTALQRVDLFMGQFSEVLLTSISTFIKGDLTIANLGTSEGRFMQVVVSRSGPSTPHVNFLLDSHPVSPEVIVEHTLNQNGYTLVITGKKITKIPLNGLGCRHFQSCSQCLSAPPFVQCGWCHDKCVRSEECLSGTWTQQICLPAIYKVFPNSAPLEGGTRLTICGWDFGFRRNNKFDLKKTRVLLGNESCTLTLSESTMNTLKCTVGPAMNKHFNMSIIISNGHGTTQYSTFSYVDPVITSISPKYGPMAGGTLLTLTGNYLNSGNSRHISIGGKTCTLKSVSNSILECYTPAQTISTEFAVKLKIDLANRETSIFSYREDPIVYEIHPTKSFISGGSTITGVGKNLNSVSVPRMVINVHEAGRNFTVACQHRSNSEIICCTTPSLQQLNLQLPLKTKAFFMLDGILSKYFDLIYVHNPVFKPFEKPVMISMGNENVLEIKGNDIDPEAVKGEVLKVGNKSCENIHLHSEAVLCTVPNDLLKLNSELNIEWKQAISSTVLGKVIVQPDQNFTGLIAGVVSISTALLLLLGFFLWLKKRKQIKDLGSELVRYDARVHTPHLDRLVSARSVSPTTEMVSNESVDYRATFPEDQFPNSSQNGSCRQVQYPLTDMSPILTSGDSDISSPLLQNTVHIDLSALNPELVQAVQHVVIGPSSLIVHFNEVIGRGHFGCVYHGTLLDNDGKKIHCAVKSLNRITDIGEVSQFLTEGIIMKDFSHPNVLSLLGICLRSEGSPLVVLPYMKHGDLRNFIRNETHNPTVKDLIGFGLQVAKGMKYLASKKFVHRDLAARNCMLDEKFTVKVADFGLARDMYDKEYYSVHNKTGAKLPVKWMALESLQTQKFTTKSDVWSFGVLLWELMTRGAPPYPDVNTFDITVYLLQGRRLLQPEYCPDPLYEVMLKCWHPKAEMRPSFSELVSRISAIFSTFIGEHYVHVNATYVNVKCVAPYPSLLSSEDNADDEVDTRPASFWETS
Chain of Mast/stem cell growth factor receptor Kit (P10721 whole entry): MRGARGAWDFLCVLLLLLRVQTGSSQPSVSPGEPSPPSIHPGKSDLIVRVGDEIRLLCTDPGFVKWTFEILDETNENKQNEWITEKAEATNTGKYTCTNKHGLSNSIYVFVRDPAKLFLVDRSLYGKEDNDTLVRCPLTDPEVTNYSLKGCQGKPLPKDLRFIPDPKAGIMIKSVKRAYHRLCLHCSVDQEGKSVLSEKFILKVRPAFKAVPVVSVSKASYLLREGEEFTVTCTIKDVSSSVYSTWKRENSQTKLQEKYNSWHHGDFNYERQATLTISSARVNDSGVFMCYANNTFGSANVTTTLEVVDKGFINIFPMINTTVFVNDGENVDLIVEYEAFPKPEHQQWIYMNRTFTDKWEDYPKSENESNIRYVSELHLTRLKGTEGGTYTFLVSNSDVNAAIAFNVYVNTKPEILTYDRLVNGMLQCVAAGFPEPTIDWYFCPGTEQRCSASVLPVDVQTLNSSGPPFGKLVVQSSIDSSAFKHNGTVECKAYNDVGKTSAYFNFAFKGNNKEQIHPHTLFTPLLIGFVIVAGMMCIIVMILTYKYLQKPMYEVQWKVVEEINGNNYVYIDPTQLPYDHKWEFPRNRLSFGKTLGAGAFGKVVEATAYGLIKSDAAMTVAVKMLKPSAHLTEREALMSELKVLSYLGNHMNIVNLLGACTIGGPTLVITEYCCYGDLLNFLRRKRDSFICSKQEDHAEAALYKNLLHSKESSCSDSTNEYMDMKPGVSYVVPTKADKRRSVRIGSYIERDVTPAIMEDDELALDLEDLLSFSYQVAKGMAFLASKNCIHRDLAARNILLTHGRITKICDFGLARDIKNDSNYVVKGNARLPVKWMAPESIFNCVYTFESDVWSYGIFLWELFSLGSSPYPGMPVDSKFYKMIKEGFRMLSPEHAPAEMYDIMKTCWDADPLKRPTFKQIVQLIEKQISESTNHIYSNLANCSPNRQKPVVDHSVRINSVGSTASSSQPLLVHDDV
Chain of Macrophage-stimulating protein receptor (Q04912 25-304 limits assumed): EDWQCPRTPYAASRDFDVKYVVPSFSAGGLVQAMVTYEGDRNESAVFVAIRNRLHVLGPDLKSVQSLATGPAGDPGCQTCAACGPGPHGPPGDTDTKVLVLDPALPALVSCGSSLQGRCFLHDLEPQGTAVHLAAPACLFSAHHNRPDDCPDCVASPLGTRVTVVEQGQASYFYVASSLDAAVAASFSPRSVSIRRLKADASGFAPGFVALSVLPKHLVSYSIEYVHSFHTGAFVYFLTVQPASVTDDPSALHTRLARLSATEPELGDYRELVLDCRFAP
Chain of Macrophage-stimulating protein receptor (Q04912 310-1400 limits assumed): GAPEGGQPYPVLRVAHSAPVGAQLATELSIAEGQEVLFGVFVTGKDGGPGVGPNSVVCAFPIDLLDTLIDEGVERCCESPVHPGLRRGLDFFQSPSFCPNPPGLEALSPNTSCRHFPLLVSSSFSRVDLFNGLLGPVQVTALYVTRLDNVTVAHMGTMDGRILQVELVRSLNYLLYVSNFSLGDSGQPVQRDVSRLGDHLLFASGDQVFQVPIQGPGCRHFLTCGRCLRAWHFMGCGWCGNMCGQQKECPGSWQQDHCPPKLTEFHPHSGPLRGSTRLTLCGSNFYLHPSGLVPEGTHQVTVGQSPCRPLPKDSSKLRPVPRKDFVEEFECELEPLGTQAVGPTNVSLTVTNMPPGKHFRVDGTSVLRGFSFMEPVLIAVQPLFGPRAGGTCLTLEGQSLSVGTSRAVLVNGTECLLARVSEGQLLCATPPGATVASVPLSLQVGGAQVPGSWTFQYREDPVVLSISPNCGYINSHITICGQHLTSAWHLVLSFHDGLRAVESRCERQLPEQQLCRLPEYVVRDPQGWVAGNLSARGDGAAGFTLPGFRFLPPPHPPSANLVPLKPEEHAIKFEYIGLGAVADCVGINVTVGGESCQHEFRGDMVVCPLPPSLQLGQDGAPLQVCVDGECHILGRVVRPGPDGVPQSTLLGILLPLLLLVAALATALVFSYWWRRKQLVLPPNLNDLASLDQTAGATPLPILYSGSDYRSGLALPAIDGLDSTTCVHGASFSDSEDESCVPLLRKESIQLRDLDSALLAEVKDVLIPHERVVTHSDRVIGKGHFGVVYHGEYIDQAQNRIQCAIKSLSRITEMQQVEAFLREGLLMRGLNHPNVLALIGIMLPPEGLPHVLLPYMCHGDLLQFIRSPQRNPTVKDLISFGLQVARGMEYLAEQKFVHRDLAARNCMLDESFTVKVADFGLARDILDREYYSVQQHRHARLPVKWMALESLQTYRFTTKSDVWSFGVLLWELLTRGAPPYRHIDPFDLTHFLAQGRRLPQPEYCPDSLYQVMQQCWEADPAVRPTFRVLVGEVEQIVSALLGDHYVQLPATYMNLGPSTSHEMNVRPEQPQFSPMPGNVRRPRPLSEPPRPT
Chain of Platelet-derived growth factor receptor alpha (P16234 whole entry): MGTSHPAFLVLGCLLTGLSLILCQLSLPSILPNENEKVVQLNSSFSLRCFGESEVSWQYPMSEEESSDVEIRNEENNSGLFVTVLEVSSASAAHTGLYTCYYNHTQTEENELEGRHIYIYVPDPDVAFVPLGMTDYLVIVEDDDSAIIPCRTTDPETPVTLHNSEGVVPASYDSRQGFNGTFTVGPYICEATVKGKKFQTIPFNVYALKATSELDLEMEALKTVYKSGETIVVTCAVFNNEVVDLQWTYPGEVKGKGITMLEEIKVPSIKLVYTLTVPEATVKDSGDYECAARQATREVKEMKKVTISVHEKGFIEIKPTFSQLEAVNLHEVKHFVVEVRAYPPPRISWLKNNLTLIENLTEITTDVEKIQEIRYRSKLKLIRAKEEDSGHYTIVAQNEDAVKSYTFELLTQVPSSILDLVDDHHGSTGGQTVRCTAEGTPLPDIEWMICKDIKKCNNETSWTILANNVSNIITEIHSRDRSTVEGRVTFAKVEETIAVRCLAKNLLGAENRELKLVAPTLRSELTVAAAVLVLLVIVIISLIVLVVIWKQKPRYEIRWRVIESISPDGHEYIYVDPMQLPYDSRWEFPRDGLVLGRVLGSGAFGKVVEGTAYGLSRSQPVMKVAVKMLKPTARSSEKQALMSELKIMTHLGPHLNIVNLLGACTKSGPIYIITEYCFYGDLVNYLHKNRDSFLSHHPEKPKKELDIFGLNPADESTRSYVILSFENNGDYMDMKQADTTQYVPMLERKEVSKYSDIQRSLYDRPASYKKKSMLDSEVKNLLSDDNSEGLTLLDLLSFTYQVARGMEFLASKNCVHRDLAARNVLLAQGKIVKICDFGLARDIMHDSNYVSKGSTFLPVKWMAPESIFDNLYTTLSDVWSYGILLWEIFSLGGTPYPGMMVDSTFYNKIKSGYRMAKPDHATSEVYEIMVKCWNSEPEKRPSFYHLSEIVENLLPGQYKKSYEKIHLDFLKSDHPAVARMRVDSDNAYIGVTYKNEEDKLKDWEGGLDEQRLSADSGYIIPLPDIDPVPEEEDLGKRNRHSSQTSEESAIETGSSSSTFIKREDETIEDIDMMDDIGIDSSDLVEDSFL

## COc1cc2c(Oc3ccc(NC(=O)NN4C(=O)CSC4c4ccc(F)cc4)cc3)ccnc2cc1OC1CCN(C(=O)NC2CCCCC2)CC1 (configuration not stated)
HT-29 [1]
  IC50: 3420 nM

## COc1cc2c(Sc3ccc(NC(=O)NN4C(=O)CSC4c4c(F)cccc4F)cc3)ccnc2cc1OCC1CCN(C(=O)NC(C)C)CC1 (configuration not stated)
HT-29 [1]
  IC50: 390 nM

## COc1cc2c(Oc3ccc(NC(=O)NN4C(=O)CSC4c4cccc(F)c4)cc3)ccnc2cc1OC1CCN(C(=O)NC(C)C)CC1 (configuration not stated)
HT-29 [1]
  IC50: 670 nM

## COc1cc2c(Sc3ccc(NC(=O)NN4C(=O)CSC4c4c(F)cccc4F)cc3)ccnc2cc1OC1CCN(C(=O)NC(C)C)CC1 (configuration not stated)
HT-29 [1]
  IC50: 420 nM

## COc1cc2c(Sc3ccc(NC(=O)NN4C(=O)CSC4c4c(F)cccc4F)cc3)cc(N)nc2cc1OC1CCN(C(=O)NC(C)C)CC1 (configuration not stated)
HT-29 [1]
  IC50: 5600 nM

## COc1cc2c(Oc3cccc(NC(=O)NN4C(=O)CSC4c4c(F)cccc4F)c3)ccnc2cc1OC1CCN(C(=O)NC(C)C)CC1 (configuration not stated)
HT-29 [1]
  IC50: > 10000 nM

## CNC(=O)c1cc(Oc2ccc(NC(=O)Nc3ccc(Cl)c(C(F)(F)F)c3)c(F)c2)ccn1 [REGORAFENIB]
FHC [2]
  Activity: Toxic
HT-29 [3]
  Activity: Active
HT-29 [4]
  Activity: 15.7%
FHC [5]
  Activity: 13.5%
HT-29 [1]
  IC50: 2870 nM
HT-29 [6]
  AC50: Active
HT-29 [7]
  Activity: Active
HT-29 [8]
  Activity: 2%
HT-29 [9]
  Activity: inactive
FHC [10]
  Activity: Toxic
HT-29 [11]
  Activity: inactive
HT-29 [12]
  Activity: 78.5%

## CCNC(=O)N1CCC(Oc2cc3nccc(Oc4ccc(NC(=O)NN5C(=O)CSC5c5ccc(F)cc5)cc4)c3cc2OC)CC1 (configuration not stated)
HT-29 [1]
  IC50: 2250 nM

## CCCCNC(=O)N1CCC(Oc2cc3nccc(Oc4ccc(NC(=O)NN5C(=O)CSC5c5ccc(F)cc5)cc4)c3cc2OC)CC1 (configuration not stated)
HT-29 [1]
  IC50: 1700 nM

## COc1cc2c(Oc3ccc(NC(=O)NN4C(=O)CSC4c4cccc(F)c4F)cc3)ccnc2cc1OC1CCN(C(=O)NC(C)C)CC1 (configuration not stated)
HT-29 [1]
  IC50: 790 nM

## COc1cc2c(Oc3ccc(NC(=O)NN4C(=O)CSC4c4ccc(F)cc4)cc3)ccnc2cc1OC1CCN(C(=O)NCc2ccccc2)CC1 (configuration not stated)
HT-29 [1]
  IC50: 6600 nM

## COc1cc2c(Oc3ccc(NC(=O)NN4C(=O)CSC4c4ccccc4F)cc3)ccnc2cc1OC1CCN(C(=O)NC(C)C)CC1 (configuration not stated)
HT-29 [1]
  IC50: 410 nM

## COc1cc2c(Oc3ccc(NC(=O)NN4C(=O)CSC4c4ccc(F)cc4)cc3)ccnc2cc1OC1CCN(C(=O)NC(C)C)CC1 (configuration not stated)
HT-29 [1]
  IC50: 860 nM

## COc1cc2nccc(Sc3ccc(NC(=O)NN4C(=O)CSC4c4c(F)cccc4F)cc3)c2cc1OCC1CCN(C(=O)NC(C)C)CC1 (configuration not stated)
HT-29 [1]
  IC50: > 10000 nM

## COc1cc2c(Oc3ccc(NC(=O)NN4C(=O)CSC4c4ccccc4)cc3)ccnc2cc1OC1CCN(C(=O)NC(C)C)CC1 (configuration not stated)
HT-29 [1]
  IC50: 1260 nM

## COc1cc2c(Oc3ccc(NC(=O)NN4C(=O)CSC4c4c(F)cc(F)cc4F)cc3)ccnc2cc1OC1CCN(C(=O)NC(C)C)CC1 (configuration not stated)
HT-29 [1]
  IC50: 910 nM

## COc1cc2c(Oc3ccc(NC(=O)NN4C(=O)CSC4c4ccc(F)c(F)c4)cc3)ccnc2cc1OC1CCN(C(=O)NC(C)C)CC1 (configuration not stated)
HT-29 [1]
  IC50: 1060 nM

## COc1cc2c(Oc3ccc(NC(=O)NN4C(=O)CSC4c4ccc(F)cc4F)cc3)ccnc2cc1OC1CCN(C(=O)NC(C)C)CC1 (configuration not stated)
HT-29 [1]
  IC50: 950 nM

## COc1cc2c(Oc3ccc(NC(=O)NN4C(=O)CSC4c4c(F)cccc4F)cc3)ccnc2cc1OC1CCN(C(=O)NC(C)C)CC1 (configuration not stated)
FHC [2]
  Activity: Toxic
[13]
  IC50: 421 nM
HT-29 [14]
  Activity: Tde
HT-29 [3]
  Activity: Active
HT-29 [15]
  Activity: 3.8%
HT-29 [4]
  Activity: 18.3%
FHC [5]
  Activity: 26.7%
[16]
  IC50: 632 nM
HT-29 [1]
  IC50: 310 nM
HT-29 [6]; dose 1-3 µg/ml, time 48-72 hrs, TDE = time-dependent effect
  Activity: Tde
HT-29 [17]
  Activity: 4.3%
HT-29 [18]
  Activity: 19.7%
HT-29 [7]; dose 1-3 µg/ml, time 48-72 hrs
  Activity: Dose-dependent effect
[19]
  IC50: 382 nM
[20]
  IC50: > 10000 nM
HT-29 [8]
  Activity: 4.4%
HT-29 [9]
  Activity: Dose-dependent effect
[21]
  IC50: > 10000 nM
[22]
  IC50: 382 nM
HT-29 [11]
  Activity: Active
HT-29 [23]
  Activity: 71.3%
[24]
  IC50: 384 nM
HT-29 [25]
  Activity: 71.5%
[26]
  IC50: 122 nM
HT-29 [27]
  Activity: 20.3%
HT-29 [12]
  Activity: 71.2%
[28]
  IC50: > 10000 nM

## COc1cc2c(Sc3ccc(NC(=O)NN4C(=O)CSC4c4c(F)cccc4F)cc3)ccnc2cc1OC1CCCN(C(=O)NC(C)C)C1 (configuration not stated)
HT-29 [1]
  IC50: > 10000 nM
